# Measured values taken from ChEMBL document CHEMBL1177643, “Synthesis, DNA-binding ability and anticancer activity of benzothiazole/benzoxazole-pyrrolo[2,1-c][1,4]benzodiazepine conjugates” (Bioorg Med Chem, 2010).
# How the values were obtained:
# NCI-H460 = assay: Growth inhibition of human NCI-H460 cells after 48 hrs by sulforhodamine B assay; format: functional; conditions: NCI-H460, 48 h
# Method in brief: (§1)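 Panel of 60 human cancer cell lines; for each compound, dose–response curves per cell line measured at a minimum of five concentrations at 10-fold dilutions. Cells exposed continuously to drug for 48 h, and growth was read out by sulforhodamine B staining.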
# BT-549 = assay: Growth inhibition of human BT549 cells after 48 hrs by sulforhodamine B assay; format: functional; conditions: BT-549, 48 h
# Method in brief: (§2)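 Dose–response in each cell line over at least five concentrations at 10-fold dilutions, with 48 h continuous exposure and sulforhodamine B read-out.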
# SF-539 = assay: Growth inhibition of human SF539 cells after 48 hrs by sulforhodamine B assay; format: functional; conditions: SF-539, 48 h; method in brief: as §1
# SNB-75 = assay: Growth inhibition of human SNB75 cells after 48 hrs by sulforhodamine B assay; format: functional; conditions: SNB-75, 48 h; method in brief: as §1
# MCF7 = assay: Growth inhibition of human MCF7 cells after 48 hrs by sulforhodamine B assay; format: functional; conditions: MCF7, 48 h; method in brief: as §1
# COLO 205 = assay: Growth inhibition of human COLO205 cells after 48 hrs by sulforhodamine B assay; format: functional; conditions: COLO 205, 48 h; method in brief: as §2
# HCT-116 = assay: Growth inhibition of human HCT116 cells after 48 hrs by sulforhodamine B assay; format: functional; conditions: HCT-116, 48 h; method in brief: as §1
# HOP-92 = assay: Growth inhibition of human HOP92 cells after 48 hrs by sulforhodamine B assay; format: functional; conditions: HOP-92, 48 h; method in brief: as §1
# U-251 = assay: Growth inhibition of human U251 cells after 48 hrs by sulforhodamine B assay; format: functional; conditions: U-251, 48 h; method in brief: as §1
# A-375 [1] = assay: Cell cycle arrest in human A375 cells assessed as accumulation at G1 phase at 2 uM after 24 hrs using propidium iodide staining by flow cytometry; format: functional
# Method in brief: (§3)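 A375 cells (5×10^5) grown 24 h, then exposed to compound 24 h (DMSO control). Trypsin–EDTA harvest, fixed in ice-cold 70% ethanol at 4 °C 30 min, RNase A 37 °C 30 min, propidium iodide staining. DNA content measured by flow cytometry on 20,000 events, gated as sub-G1/G0, G1, S and G2/M.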
# HCC 2998 = assay: Growth inhibition of human HCC2998 cells after 48 hrs by sulforhodamine B assay; format: functional; conditions: HCC 2998, 48 h; method in brief: as §1
# 786-0 = assay: Growth inhibition of human 786-0 cells after 48 hrs by sulforhodamine B assay; format: functional; conditions: 786-0, 48 h; method in brief: as §2
# Calf thymus DNA = assay: Binding affinity to calf thymus duplex-form DNA assessed as melting temperature at 1:5 compound/DNA ratio after 18 hrs; format: nucleic-acid assay; conditions: Bos taurus
# A498 = assay: Growth inhibition of human A498 cells after 48 hrs by sulforhodamine B assay; format: functional; conditions: A498, 48 h; method in brief: as §2
# A-375 [2] = assay: Cell cycle arrest in human A375 cells assessed as accumulation at G0/G1 phase at 2 uM after 24 hrs using propidium iodide staining by flow cytometry; format: functional; method in brief: as §3
# SF-295 = assay: Growth inhibition of human SF295 cells after 48 hrs by sulforhodamine B assay; format: functional; conditions: SF-295, 48 h; method in brief: as §1
# HOP-62 = assay: Growth inhibition of human HOP62 cells after 48 hrs by sulforhodamine B assay; format: functional; conditions: HOP-62, 48 h; method in brief: as §1
# ACHN = assay: Growth inhibition of human ACHN cells after 48 hrs by sulforhodamine B assay; format: functional; method in brief: as §2
# NCI-H322M = assay: Growth inhibition of human NCI-H322M cells after 48 hrs by sulforhodamine B assay; format: functional; method in brief: as §1
# RXF 393 = assay: Growth inhibition of human RXF393 cells after 48 hrs by sulforhodamine B assay; format: functional; conditions: RXF 393, 48 h; method in brief: as §1
# SF-268 = assay: Growth inhibition of human SF268 cells after 48 hrs by sulforhodamine B assay; format: functional; conditions: SF-268, 48 h; method in brief: as §1
# OVCAR-5 = assay: Growth inhibition of human OVCAR5 cells after 48 hrs by sulforhodamine B assay; format: functional; conditions: OVCAR-5, 48 h; method in brief: as §1
# NCI/ADR-RES = assay: Growth inhibition of human NCI/ADR-RES cells after 48 hrs by sulforhodamine B assay; format: functional; method in brief: as §1
# LOX IMVI = assay: Growth inhibition of human LOXIMVI cells after 48 hrs by sulforhodamine B assay; format: functional; method in brief: as §1
# UACC-257 = assay: Growth inhibition of human UACC257 cells after 48 hrs by sulforhodamine B assay; format: functional; conditions: UACC-257, 48 h; method in brief: as §1
# SR = assay: Growth inhibition of human SR cells after 48 hrs by sulforhodamine B assay; format: functional; method in brief: as §1
# Malme-3M = assay: Growth inhibition of human MALME-3M cells after 48 hrs by sulforhodamine B assay; format: functional; method in brief: as §1
# PC-3 = assay: Growth inhibition of human PC3 cells after 48 hrs by sulforhodamine B assay; format: functional; conditions: PC-3, 48 h; method in brief: as §1
# UACC-62 = assay: Growth inhibition of human UACC62 cells after 48 hrs by sulforhodamine B assay; format: functional; conditions: UACC-62, 48 h; method in brief: as §1
# A-375 [3] = assay: Cell cycle arrest in human A375 cells assessed as accumulation at G0 phase at 2 uM after 24 hrs using propidium iodide staining by flow cytometry; format: functional; method in brief: as §3
# MOLT-4 = assay: Growth inhibition of human MOLT4 cells after 48 hrs by sulforhodamine B assay; format: functional; conditions: MOLT-4, 48 h; method in brief: as §1
# CAKI-1 = assay: Growth inhibition of human Caki1 cells after 48 hrs by sulforhodamine B assay; format: functional; conditions: CAKI-1, 48 h; method in brief: as §2
# HL-60 = assay: Growth inhibition of human HL-60(TB) cells after 48 hrs by sulforhodamine B assay; format: functional; conditions: HL-60, 48 h; method in brief: as §1
# A-375 [4] = assay: Cell cycle arrest in human A375 cells assessed as accumulation at G2/M phase at 2 uM after 24 hrs using propidium iodide staining by flow cytometry; format: functional; method in brief: as §3
# TK-10 = assay: Growth inhibition of human TK10 cells after 48 hrs by sulforhodamine B assay; format: functional; conditions: TK-10, 48 h; method in brief: as §1
# NCI-H522 = assay: Growth inhibition of human NCI-H522 cells after 48 hrs by sulforhodamine B assay; format: functional; conditions: NCI-H522, 48 h; method in brief: as §1
# IGROV-1 = assay: Growth inhibition of human IGROV1 cells after 48 hrs by sulforhodamine B assay; format: functional; conditions: IGROV-1, 48 h; method in brief: as §1
# A549 = assay: Growth inhibition of human A549 cells after 48 hrs by sulforhodamine B assay; format: functional; conditions: A549, 48 h; method in brief: as §2
# HT-29 = assay: Growth inhibition of human HT-29 cells after 48 hrs by sulforhodamine B assay; format: functional; conditions: HT-29, 48 h; method in brief: as §1
# OVCAR-8 = assay: Growth inhibition of human OVCAR8 cells after 48 hrs by sulforhodamine B assay; format: functional; conditions: OVCAR-8, 48 h; method in brief: as §1
# Hs-578T = assay: Growth inhibition of human Hs 578T cells after 48 hrs by sulforhodamine B assay; format: functional; method in brief: as §1
# HCT-15 = assay: Growth inhibition of human HCT15 cells after 48 hrs by sulforhodamine B assay; format: functional; conditions: HCT-15, 48 h; method in brief: as §1
# KM12 = assay: Growth inhibition of human KM12 cells after 48 hrs by sulforhodamine B assay; format: functional; conditions: KM12, 48 h; method in brief: as §1
# A-375 [5] = assay: Cell cycle arrest in human A375 cells assessed as accumulation at S phase at 2 uM after 24 hrs using propidium iodide staining by flow cytometry; format: functional; method in brief: as §3
# MDA-MB-435 = assay: Growth inhibition of human MDA-MB-435 cells after 48 hrs by sulforhodamine B assay; format: functional; conditions: MDA-MB-435, 48 h; method in brief: as §1
smiles,measurement,setting,value
COc1cc(-c2nc3ccccc3s2)ccc1OCCCCCOc1cc2c(cc1OC)C(=O)N1CCC[C@H]1C=N2,GI50,NCI-H460,39.8 nM
same,GI50,BT-549,21.9 nM
same,GI50,SF-539,39.8 nM
same,GI50,SNB-75,145 nM
same,GI50,MCF7,19.1 nM
same,GI50,COLO 205,60.3 nM
same,GI50,HCT-116,38.9 nM
same,GI50,HOP-92,44.7 nM
same,GI50,U-251,33.9 nM
same,Activity,A-375 [1],67.04%
same,GI50,HCC 2998,126 nM
same,GI50,786-0,27.5 nM
same,ΔTm,Calf thymus DNA,6.3 °C
same,GI50,A498,174 nM
same,Activity,A-375 [2],93.79%
same,GI50,SF-295,67.6 nM
same,GI50,HOP-62,45.7 nM
same,GI50,ACHN,53.7 nM
same,GI50,NCI-H322M,302 nM
same,GI50,RXF 393,51.3 nM
same,GI50,SF-268,347 nM
same,GI50,OVCAR-5,70.8 nM
same,GI50,NCI/ADR-RES,269 nM
same,GI50,LOX IMVI,18.2 nM
same,GI50,UACC-257,186 nM
same,GI50,SR,17.4 nM
same,GI50,Malme-3M,145 nM
same,GI50,PC-3,41.7 nM
same,GI50,UACC-62,81.3 nM
same,Activity,A-375 [3],26.75%
same,GI50,MOLT-4,43.6 nM
same,GI50,CAKI-1,117 nM
same,GI50,HL-60,33.1 nM
same,Activity,A-375 [4],3.1%
same,GI50,TK-10,331 nM
same,GI50,NCI-H522,41.7 nM
same,GI50,IGROV-1,347 nM
same,GI50,A549,240 nM
same,GI50,HT-29,40.7 nM
same,GI50,OVCAR-8,141 nM
same,GI50,Hs-578T,141 nM
same,GI50,HCT-15,224 nM
same,GI50,KM12,166 nM
same,Activity,A-375 [5],3.11%
same,GI50,MDA-MB-435,85.1 nM
COc1cc2c(cc1OCCCCC(=O)Nc1ccc(-c3nc4ccccc4s3)cc1)N=C[C@@H]1CCCN1C2=O,GI50,NCI-H460,1660 nM
same,GI50,BT-549,1120 nM
same,GI50,SF-539,1580 nM
same,GI50,SNB-75,1820 nM
same,GI50,MCF7,724 nM
same,GI50,COLO 205,1700 nM
same,GI50,HCT-116,1860 nM
same,GI50,HOP-92,1740 nM
same,GI50,U-251,1910 nM
same,Activity,A-375 [1],73.34%
same,GI50,HCC 2998,1580 nM
same,GI50,786-0,1550 nM
same,ΔTm,Calf thymus DNA,0.5 °C
same,GI50,A498,1860 nM
same,Activity,A-375 [2],88.44%
same,GI50,SF-295,550 nM
same,GI50,HOP-62,2450 nM
same,GI50,ACHN,3020 nM
same,GI50,NCI-H322M,2820 nM
same,GI50,RXF 393,1620 nM
same,GI50,SF-268,2040 nM
same,GI50,OVCAR-5,3550 nM
same,GI50,NCI/ADR-RES,11000 nM
same,GI50,LOX IMVI,1550 nM
same,GI50,UACC-257,1740 nM
same,GI50,SR,550 nM
same,GI50,Malme-3M,1910 nM
same,GI50,PC-3,2040 nM
same,GI50,UACC-62,1740 nM
same,Activity,A-375 [3],15.1%
same,GI50,MOLT-4,1620 nM
same,GI50,CAKI-1,2190 nM
same,GI50,HL-60,1780 nM
same,Activity,A-375 [4],5.41%
same,GI50,TK-10,3240 nM
same,GI50,NCI-H522,977 nM
same,GI50,IGROV-1,692 nM
same,GI50,A549,3390 nM
same,GI50,HT-29,2140 nM
same,GI50,OVCAR-8,1550 nM
same,GI50,Hs-578T,2750 nM
same,GI50,HCT-15,2820 nM
same,GI50,KM12,2950 nM
same,Activity,A-375 [5],6.15%
same,GI50,MDA-MB-435,1780 nM
